Legend:
Aphis gossypii [1] = assay: Insecticidal activity against Aphis gossypii glover in cotton/melon plant; type: functional, organism-based
Summary of the method: (§1)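 Combined contact/systemic (CON/SYS) plant assay. Test compound applied to give good foliar and soil coverage, so both contact and soil systemic exposure occur. Aphis gossypii on cotton plants; Myzus persicae on radish plants 12–15 days old, treated the same way. Run in triplicate, rates 3–5× apart where possible. Units dried 1 h, capped, held 6 days at 19–21 °C and 50–70% RH.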

Myzus persicae [2] = assay: Insecticidal activity against Myzus persicae Sulzer in raddish plant; type: functional, organism-based; summary of the method: as §1
Myzus persicae [3] = assay: Insecticidal activity against Myzus persicae Sulzer in raddish plant assessed as mortality at 250 ppm by systemic plant assay; type: functional
Summary of the method: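 Systemic-only (SYS) plant assay on Myzus persicae. Formulated compound applied directly to the soil, avoiding any direct contact with the aphids. Percent mortality recorded at 250 ppm.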

Myzus persicae [4] = assay: Insecticidal activity against Myzus persicae Sulzer in raddish plant by combined contact/systemic plant assay; design: unit not given here
Aphis gossypii [5] = assay: Insecticidal activity against Aphis gossypii glover in cotton/melon plant by combined contact/systemic plant assay; design: unit not given here
Aphis gossypii [6] = assay: as above
[7] = Lipophilicity, log P of the compound; type: physicochemical; conditions: octanol/water
Summary of the method: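 Measured by reversed-phase HPLC on a C18 column at 40 °C, 1.0 mL/min. Gradient over 5 min from 99% 5 mM ammonium acetate pH 7 to 99% 5 mM ammonium acetate in acetonitrile. logP read from a calibration curve of retention times for compounds with known shake-flask octanol–water values.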

Myzus persicae [8] = assay: Insecticidal activity against Myzus persicae Sulzer in raddish plant by combined contact/systemic plant assay; design: unit not given here; remark: listed apart in the source
Myzus persicae [9] = assay: Insecticidal activity against Myzus persicae Sulzer in raddish plant assessed as mortality at 50 ppm; type: functional; summary of the method: as §1
Aphis gossypii [10] = assay: Insecticidal activity against Aphis gossypii glover in cotton plant assessed as mortality at 250 ppm; type: functional; summary of the method: as §1
Myzus persicae [11] = assay: Insecticidal activity against Myzus persicae Sulzer in raddish plant assessed as mortality at 250 ppm; type: functional; summary of the method: as §1
Aphis gossypii [12] = assay: Insecticidal activity against Aphis gossypii glover in cotton/melon plant assessed as mortality at 2 ppm; type: functional; summary of the method: as §1
Aphis gossypii [13] = assay: Insecticidal activity against Aphis gossypii glover in cotton/melon plant assessed as mortality at 100 ppm; type: functional; summary of the method: as §1
Myzus persicae [14] = assay: Insecticidal activity against Myzus persicae Sulzer in raddish plant assessed as mortality at 100 ppm; type: functional; summary of the method: as §1
Aphis gossypii [15] = assay: Insecticidal activity against Aphis gossypii glover in cotton/melon plant assessed as mortality at 50 ppm; type: functional; summary of the method: as §1

Structure (SMILES) | EC50 (Aphis gossypii [1]) | EC50 (Myzus persicae [2]) | Activity (Myzus persicae [3]) | EC50 lower 95% confidence limit (Myzus persicae [4]) | EC50 upper 95% confidence limit (Aphis gossypii [5]) | EC50 lower 95% confidence limit (Aphis gossypii [6]) | logP [7] | EC50 upper 95% confidence limit (Myzus persicae [8]) | Activity (Myzus persicae [9]) | Activity (Aphis gossypii [10]) | Activity (Myzus persicae [11]) | Activity (Aphis gossypii [12]) | Activity (Aphis gossypii [13]) | Activity (Myzus persicae [14]) | Activity (Aphis gossypii [15])
CNC(=O)c1cc(Cl)cc(Cl)c1NC(=O)c1cc(F)nn1-c1ncccc1Cl | 6.2 ppm | 20.6 ppm | 2% | 15.9 | 8.9 | 4.4 ppm | 2.6 | 26.8 |  |  |  |  |  |  | 
CNC(=O)c1cc(Cl)cc(C)c1NC(=O)c1cc(F)nn1-c1ncccc1Cl | > 100 ppm | > 300 ppm |  |  |  |  |  |  |  |  |  |  |  |  | 
CNC(=O)c1cc(F)cc(Cl)c1NC(=O)c1cc(Br)nn1-c1ncccc1Cl | 2.5 ppm | 7.8 ppm | 2% | 4 | 4.7 | 1.1 ppm | 2.6 | 23.2 |  |  |  |  |  |  | 
CNC(=O)c1cc(F)cc(F)c1NC(=O)c1cc(F)nn1-c1ncccc1Cl | < 250 ppm | < 250 ppm |  |  |  |  |  |  | 80% | 70% | 100% |  |  |  | 
CNC(=O)c1cc(Cl)cc(Cl)c1NC(=O)c1cc(Br)nn1-c1ncccc1F | < 2 ppm | 1.8 ppm | 29% |  |  |  | 2.7 |  |  |  |  | 89% |  |  | 
CNC(=O)c1cc(Cl)cc(Cl)c1NC(=O)c1cc(C(F)(F)F)nn1-c1ncccc1Cl | 2.1 ppm | 3.4 ppm | 74% | 2.7 | 3.5 | 1.4 ppm |  | 4.6 |  |  |  |  |  |  | 
CNC(=O)c1cc(Cl)cc(Cl)c1NC(=O)c1cc(Br)nn1-c1ncccc1Cl | 1.6 ppm | 2.1 ppm | 22% | 1.4 | 2.4 | 0.9 ppm | 3 | 3.2 |  |  |  |  |  |  | 
CNC(=O)c1cc(F)cc(Cl)c1NC(=O)c1cc(F)nn1-c1ncccc1Cl | < 100 ppm | < 100 ppm |  |  |  |  |  |  |  |  |  |  | 89% | 65% | 
CNC(=O)c1cc(Cl)cc(Cl)c1NC(=O)c1cc(C(F)(F)F)nn1-c1ncccc1F | 9.1 ppm | 3.4 ppm | 58% | 1.5 | 16.3 | 5.8 ppm |  | 7 |  |  |  |  |  |  | 
CNC(=O)c1cc(Cl)cc(F)c1NC(=O)c1cc(Br)nn1-c1ncccc1Cl | 5.5 ppm | > 300 ppm |  |  | 9.5 | 3 ppm | 2.9 |  |  |  |  |  |  |  | 
CNC(=O)c1cc(Cl)cc(C)c1NC(=O)c1cc(Br)nn1-c1ncccc1F | 3.7 ppm | 11.3 ppm | 29% | 8.7 | 6.4 | 2 ppm |  | 15.2 |  |  |  |  |  |  | 
CNC(=O)c1cc(F)cc(C)c1NC(=O)c1cc(Br)nn1-c1ncccc1Cl | 11.3 ppm | > 300 ppm | <80% |  | 18.5 | 7.2 ppm |  |  |  |  |  |  |  |  | 
CNC(=O)c1cc(F)cc(C)c1NC(=O)c1cc(C(F)(F)F)nn1-c1ncccc1Cl | 63.4 ppm | 30.8 ppm | 8% | 6.7 | 201 | 26 ppm |  | 84.3 |  |  |  |  |  |  | 
CNC(=O)c1cc(F)cc(Cl)c1NC(=O)c1cc(C(F)(F)F)nn1-c1ncccc1Cl | 5.5 ppm | 9.2 ppm | 100% | 7.2 | 8.1 | 4 ppm |  | 12.9 |  |  |  |  |  |  | 
CNC(=O)c1cc(F)cc(F)c1NC(=O)c1cc(Br)nn1-c1ncccc1Cl | < 50 ppm | < 250 ppm | 14% |  |  |  |  |  |  |  |  |  |  |  | 85%
CNC(=O)c1cc(Cl)cc(C)c1NC(=O)c1cc(Br)nn1-c1ncccc1Cl [CHLORANTRANILIPROLE] | 3.1 ppm | 12.4 ppm | 12% |  |  |  | 3 |  |  |  |  |  |  |  | 
O=[N+]([O-])/N=C1\NCCN1Cc1ccc(Cl)nc1 [IMIDACLOPRID] | 0.4 ppm | 0.3 ppm |  |  |  |  |  |  |  |  |  |  |  |  | 

Source: ChEMBL document CHEMBL1143958, “Synthesis of insecticidal fluorinated anthranilic diamides” (Bioorg Med Chem, 2008)
